From ChEMBL document CHEMBL1124035, “1-Amino-substituted 4-methyl-5H-pyrido[4,3-b]indoles (gamma-carbolines) as tricyclic analogues of ellipticines: a new class of antineoplastic agents” (1988)

Experiments:
[1] = test system: Calf thymus DNA; assay: Apparent DNA affinity constant; assay type: nucleic-acid assay; settings: Bos taurus
Summary of the method: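 Apparent DNA affinity constant was measured by competition with ethidium bromide. Buffer was 20 mM Na2HPO4/NaH2PO4, 0.1 M NaCl, 1 mM EDTA, pH 7.4, with calf thymus DNA at 10 μg/mL. Values are given in 10^6 M⁻¹.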

[2] = test system: L1210; assay: Ability to reduce the cell count to 50% in L1210 culture cells; assay type: functional; settings: Mus musculus, read-out: ID50 (the source's name)
Summary of the method: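 L1210 cells in exponential growth in RPMI 1640 with 2 mM glutamine, penicillin/streptomycin and 10% FCS, 37 °C, 5% CO2. Drugs dissolved in distilled water were added to cells at 0.8 × 10^5 cells/mL for 48 h, then cells were counted. ID50 is the concentration halving cell proliferation versus controls, from regression of dose-response data; mean of two independent experiments.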

[3] = test system: Mus musculus; assay: Antitumor activity against P388 leukemia in mice at a dose of 10 mg/kg administered intraperitoneally for 5 days; assay type: functional; settings: route intraperitoneal
Summary of the method: (§1)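 CDF1 hybrid male or female mice, 10 per group, were inoculated ip with 10^6 viable P388 cells on day 0. Drugs in distilled water were given ip (0.1 mL/10 g body weight) daily D1-5. Vehicle, 5-fluorouracil and BD 84 were given the same way. T/C = median survival day of treated / controls × 100; T/C > 128% was significant; cures counted at D60.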

[4] = test system: Mus musculus; assay: Antitumor activity against P388 leukemia in mice at a dose of 50 mg/kg administered intraperitoneally for 5 days; Non toxic at this dose; assay type: functional; settings: route intraperitoneal
Summary of the method: (§2)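 CDF1 hybrid male or female mice, 10 per group, were inoculated ip on day 0 with 10^6 viable P388 leukemia cells. Drug in distilled water was given ip (0.1 mL/10 g body weight) daily on days 1-5, with vehicle, 5-fluorouracil and BD 84 controls given the same way. T/C = median survival of treated/controls × 100; T/C > 128% counted as significant.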

[5] = test system: Mus musculus; assay: Antitumor activity against P388 leukemia in mice at a dose of 20 mg/kg administered intraperitoneally for 5 days; assay type: functional; settings: route intraperitoneal; summary of the method: as §1
[6] = test system: Mus musculus; assay: Antitumor activity against P388 leukemia in mice at a dose of 80 mg/kg administered intraperitoneally for 5 days; assay type: functional, organism-based; parameters: dose 80 mg/kg; summary of the method: as §2
[7] = test system: Mus musculus; assay: Antitumor activity against P388 leukemia in mice at a dose of 40 mg/kg administered intraperitoneally for 5 days; assay type: functional; summary of the method: as §2
[8] = test system: Mus musculus; assay: Antitumor activity against P388 leukemia in mice at a dose of 5 mg/kg administered intraperitoneally for 5 days; assay type: functional; settings: route intraperitoneal; summary of the method: as §2
[9] = test system: Mus musculus; assay: Antitumor activity against P388 leukemia in mice at a dose of 40 mg/kg administered intraperitoneally for 5 days; Nontoxic at this dose; assay type: functional; settings: route intraperitoneal; summary of the method: as §2
[10] = test system: Mus musculus; assay: Antitumor activity against P388 leukemia in mice at a dose of 50 mg/kg administered intraperitoneally for 5 days; […]; assay type: functional; settings: route intraperitoneal; summary of the method: as §2

| K aff [1] | IC50 [2] | Structure (SMILES) | T/C [3] | T/C [4] | T/C [5] | T/C [6] | T/C ([7]; route intraperitoneal) | T/C [8] | T/C [9] | T/C [7] | T/C [10] |
| --- | --- | --- | --- | --- | --- | --- | --- | --- | --- | --- | --- |
| 250000 M⁻¹ | 0.1 µM | CCN(CC)CCCNc1ncc(C)c2c1c1cc(OC)ccc1n2C | 115% |  | 125% | Toxic | 115% | 107% |  |  |  |
| 110000 M⁻¹ | 0.15 µM | CCN(CC)CCNc1ncc(C)c2c1c1cc(O)ccc1n2C | 153% |  | 182% |  |  | 142% | 137% |  |  |

The remaining lines, values behind:

| Structure (SMILES) | K aff [1] | IC50 [2] | T/C [3] | T/C [4] | T/C [5] | T/C [6] | T/C ([7]; route intraperitoneal) | T/C [8] | T/C [9] | T/C [7] | T/C [10] |
| --- | --- | --- | --- | --- | --- | --- | --- | --- | --- | --- | --- |
| Cc1c[nH]c(NCCNCCO)c2c3ccccc3nc1-2 | 50000 M⁻¹ | 1.14 µM | 109% | 100% |  |  |  |  |  |  |  |
| COc1ccc2c(c1)c1c(NCCCN(C)C)ncc(C)c1n2C | 360000 M⁻¹ | 0.13 µM | 160% |  | 150% |  |  | 134% |  | Toxic |  |
| CCN(CC)CCCNc1[nH]cc(C)c2nc3ccccc3c1-2.O=C(O)/C=C\C(=O)O.O=C(O)/C=C\C(=O)O | 150000 M⁻¹ | 0.22 µM | 130% |  |  |  |  |  |  |  | 175% |
